# Tests used:
# [1] = tested on: Human immunodeficiency virus 1; assay: Antiviral activity against HIV1 3B infected in human MT4 cells assessed as protection against virus-induced cytopathic effect incubated for 5 days by MTT assay; format: functional, organism-based; settings: Human immunodeficiency virus 1, 3B, MT4, 120 h
# [2] = tested on: Human immunodeficiency virus 1; assay: Antiviral activity against NNRTI-resistant HIV1 RES056 containing reverse transcriptase K103N+Y181C mutant infected in human MT4 cells assessed as protection against virus-induced cytopathic effect incubated for 5 days by MTT assay; format: functional, organism-based; settings: Human immunodeficiency virus 1, RES056, MT4, 120 h
# [3] = tested on: Human immunodeficiency virus 1; assay: Antiviral activity against HIV1 containing reverse transcriptase Y188L mutant infected in human MT4 cells assessed as protection against virus-induced cytopathic effect incubated for 5 days by MTT assay; format: functional, organism-based; settings: Human immunodeficiency virus 1, MT4, 120 h
# Cytochrome P450 2D6 = Cytochrome P450 2D6 (Homo sapiens, UniProt P10635); assay: Inhibition of CYP2D6 in human liver microsomes using dextromethorphan substrate in presence of NADPH incubated for 10 mins; format: ADME
# [4] = Tmax in Wistar rat at 2 mg/kg, iv by LC-MS/MS analysis; format: ADME, organism-based; settings: in vivo
# Procedure, shortened: (§1)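 Single dose, intravenous at 2 mg/kg or oral at 10 mg/kg, in Wistar rats and Kunming mice.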
# [5] = Toxicity in Kunming mouse assessed as induction of abnormal behaviors at 2000 mg/kg, po administered as single dose measured during 7 days post dose; format: organism-based; settings: in vivo, 168 h
# Procedure, shortened: (§2)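 Kunming mice received a single oral 2000 mg/kg dose and were followed for 7 days alongside an untreated control group. Mortality, poisoning symptoms and behaviour were recorded, and relative body-weight change was tracked.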
# [6] = Toxicity in Kunming mouse assessed as induction of mortality at 2000 mg/kg, po administered as single dose measured during 7 days post dose; format: organism-based; settings: in vivo, 168 h; procedure, shortened: as §2
# [7] = tested on: Human immunodeficiency virus 1; assay: Antiviral activity against HIV1 containing reverse transcriptase Y181C mutant infected in human MT4 cells assessed as protection against virus-induced cytopathic effect incubated for 5 days by MTT assay; format: functional, organism-based; settings: Human immunodeficiency virus 1, MT4, 120 h
# [8] = Toxicity in Kunming mouse assessed as induction of poisoning symptoms at 2000 mg/kg, po administered as single dose measured during 7 days post dose; format: organism-based; settings: in vivo, 168 h; procedure, shortened: as §2
# [9] = tested on: Human immunodeficiency virus 1; assay: Antiviral activity against HIV1 containing reverse transcriptase L100I mutant infected in human MT4 cells assessed as protection against virus-induced cytopathic effect incubated for 5 days by MTT assay; format: functional, organism-based; settings: Human immunodeficiency virus 1, MT4, 120 h
# [10] = Tmax in Kunming mouse at 2 mg/kg, iv by LC-MS/MS analysis; format: ADME, organism-based; settings: in vivo; procedure, shortened: as §1
# [11] = tested on: Human immunodeficiency virus 1; assay: Antiviral activity against HIV1 containing reverse transcriptase K103N mutant infected in human MT4 cells assessed as protection against virus-induced cytopathic effect incubated for 5 days by MTT assay; format: functional, organism-based; settings: Human immunodeficiency virus 1, MT4, 120 h
# [12] = tested on: Human immunodeficiency virus 1; assay: Antiviral activity against HIV1 containing reverse transcriptase F227L+V106A mutant infected in human MT4 cells assessed as protection against virus-induced cytopathic effect incubated for 5 days by MTT assay; format: functional, organism-based; settings: Human immunodeficiency virus 1, MT4, 120 h
# [13] = Toxicity in Kunming mouse assessed as induction of body weight changes at 2000 mg/kg, po administered as single dose measured during 7 days post dose; format: organism-based; settings: in vivo, 168 h; procedure, shortened: as §2
# [14] = Tmax in Wistar rat at 10 mg/kg, po by LC-MS/MS analysis; format: ADME, organism-based; settings: in vivo; procedure, shortened: as §1
# [15] = Tmax in Kunming mouse at 10 mg/kg, po by LC-MS/MS analysis; format: ADME, organism-based; settings: in vivo; procedure, shortened: as §1
# [16] = tested on: Human immunodeficiency virus 1; assay: Antiviral activity against HIV1 containing reverse transcriptase E138K mutant infected in human MT4 cells assessed as protection against virus-induced cytopathic effect incubated for 5 days by MTT assay; format: functional, organism-based; settings: Human immunodeficiency virus 1, MT4, 120 h
# Cytochrome P450 2D6, sequence (P10635 whole entry): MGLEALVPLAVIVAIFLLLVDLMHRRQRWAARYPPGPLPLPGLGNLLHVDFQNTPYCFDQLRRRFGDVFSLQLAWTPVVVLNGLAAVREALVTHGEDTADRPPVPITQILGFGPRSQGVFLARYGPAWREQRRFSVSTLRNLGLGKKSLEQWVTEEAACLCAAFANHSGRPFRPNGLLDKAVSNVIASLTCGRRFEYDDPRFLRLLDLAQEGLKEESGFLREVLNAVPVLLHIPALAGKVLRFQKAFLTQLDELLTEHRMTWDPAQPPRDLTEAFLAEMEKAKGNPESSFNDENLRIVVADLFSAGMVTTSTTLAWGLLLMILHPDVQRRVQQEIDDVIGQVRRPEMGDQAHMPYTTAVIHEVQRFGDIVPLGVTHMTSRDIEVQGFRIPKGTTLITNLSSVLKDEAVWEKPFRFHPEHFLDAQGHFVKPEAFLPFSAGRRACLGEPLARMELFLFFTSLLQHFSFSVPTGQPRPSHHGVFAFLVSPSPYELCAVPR
SMILES,EC50 [1] [nM],EC50 [2] [nM],other results
Cc1cc(C#N)cc(C)c1Oc1nc(Nc2ccc(C#N)cc2C(F)(F)F)nc2sccc12,1280,,
Cc1cc(C#N)cc(C)c1Oc1nc(Nc2ccc(C#N)c(F)c2)nc2sccc12,10.1,119,
Cc1cc(/C=C/C#N)cc(C)c1Oc1nc(Nc2ccc(C#N)c(F)c2)nc2ccsc12,8.6,21.5,EC50 [3]: 8.15 nM; IC50 (Cytochrome P450 2D6): > 50000 nM; Tmax [4]: 1.98 min; Activity [5]: Non-Toxic; Activity [6]: Non-Toxic; EC50 [7]: 8.49 nM; Activity [8]: Non-Toxic; EC50 [9]: < 3.62 nM; Tmax [10]: 1.98 min; EC50 [11]: < 3.62 nM; EC50 [12]: 9.28 nM; Activity [13]: Non-Toxic; Tmax [14]: 30 min; Tmax [15]: 60 min; EC50 [16]: 9.4 nM
Cc1cc(C#N)cc(C)c1Oc1nc(Nc2ccc(C#N)c(F)c2)nc2c1COC2,2.99,274,
Cc1cc(C#N)cc(C)c1Oc1nc(Nc2ccc(C#N)c(F)c2)nc2c1CSC2,20.7,611,
Cc1cc(C#N)cc(C)c1Oc1ccnc(Nc2ccc(C#N)c(F)c2)n1,6.33,388,
Cc1cc(C#N)cc(C)c1Oc1nc(Nc2ccc(C#N)c(F)c2)nc2ncsc12,3,131,
Cc1cc(C#N)cc(C)c1Oc1nc(Nc2ccc(C#N)c(F)c2)nc2ccsc12,6.74,50.1,
Cc1cc(/C=C/C#N)cc(C)c1Oc1nc(Nc2ccc(C#N)c(F)c2F)nc2ccsc12,8.92,1090,
Cc1cc(C#N)cc(C)c1Oc1nc(Nc2ccc(C#N)c(F)c2)nc2c1CCC2,37.7,951,
Cc1cc(C#N)cc(C)c1Oc1nc(Nc2ccc(C#N)cc2C(F)(F)F)nc2ccsc12,896,,
Cc1cc(/C=C/C#N)cc(C)c1Oc1nc(Nc2ccc(C#N)c(C(F)(F)F)c2)nc2sccc12,35.3,140,
Cc1cc(C#N)cc(C)c1Oc1nc(Nc2ccc(C#N)c(F)c2)nc2c1SCC2,6.31,107,
Cc1cc(C#N)cc(C)c1Oc1nc(Nc2ccc(C#N)c(F)c2)nc2c1CCCC2,11.3,180,
Cc1cc(/C=C/C#N)cc(C)c1Oc1nc(Nc2ccc(C#N)cc2F)nc2sccc12,7.13,473,
Cc1cc(/C=C/C#N)cc(C)c1Oc1nc(Nc2ccc(C#N)cc2C(F)(F)F)nc2sccc12,166,,
Cc1cc(/C=C/C#N)cc(C)c1Oc1nc(Nc2ccc(C#N)c(F)c2)nc2sccc12,7.64,33.4,EC50 [3]: 35.7 nM; EC50 [7]: 26.3 nM; EC50 [9]: 5.55 nM; EC50 [11]: 7.36 nM; EC50 [12]: 32.8 nM; EC50 [16]: 29.7 nM

SMILES,EC50 [1] [nM],EC50 [2] [nM],other results
Cc1cc(C#N)cc(C)c1Oc1nc(Nc2ccc(C#N)c(F)c2)nc2cccc(F)c12,12.3,182,
Cc1cc(C#N)cc(C)c1Oc1nc(Nc2ccc(C#N)c(C(F)(F)F)c2)nc2ccsc12,29.2,,
Cc1cc(C#N)cc(C)c1Oc1nc(Nc2ccc(C#N)cc2F)nc2sccc12,24,,
Cc1cc(C#N)cc(C)c1Oc1nc(Nc2ccc(C#N)c(C(F)(F)F)c2)nc2sccc12,44.9,,
Cc1cc(C#N)cc(C)c1Oc1cc(Cl)nc(Nc2ccc(C#N)c(F)c2)n1,48.9,898,
Cc1cc(C#N)cc(C)c1Oc1nc(Nc2ccc(C#N)c(F)c2)nc2scnc12,3.72,162,
Cc1cc(C#N)cc(C)c1Oc1nc(Nc2ccc(C#N)cc2F)nc2ccsc12,30.4,,
Cc1cc(C#N)cc(C)c1Oc1nc(Nc2ccc(C#N)c(F)c2F)nc2ccsc12,226,,
Cc1cc(/C=C/C#N)cc(C)c1Oc1nc(Nc2ccc(C#N)cc2F)nc2ccsc12,6.34,561,
Cc1cc(/C=C/C#N)cc(C)c1Oc1nc(Nc2ccc(C#N)cc2C(F)(F)F)nc2ccsc12,24.5,48.4,
Cc1cc(/C=C/C#N)cc(C)c1Oc1nc(Nc2ccc(C#N)c(C(F)(F)F)c2)nc2ccsc12,146,,
Cc1cc(/C=C/C#N)cc(C)c1Oc1nc(Nc2ccc(C#N)c(F)c2F)nc2sccc12,18.6,2350,
Cc1cc(C#N)cc(C)c1Oc1nc(Nc2ccc(C#N)c(F)c2)nc2cc[nH]c12,2.89,29.4,
Cc1cc(C#N)cc(C)c1Oc1nc(Nc2ccc(C#N)c(F)c2)nc2ccccc12,8.07,148,
Cc1cc(C#N)cc(C)c1Oc1nc(Nc2ccc(C#N)c(F)c2F)nc2sccc12,40.3,,
O=C1Nc2ccc(Cl)cc2[C@@](C#CC2CC2)(C(F)(F)F)O1 [EFAVIRENZ],2.31 to 2.49,186 to 260,
Cc1cc(C#N)cc(C)c1Oc1nc(Nc2ccc(C#N)cc2)nc(N)c1Br [ETRAVIRINE],2.55 to 3.13,32.2 to 37.9,
